Assay results gathered from unrelated publications.
Each line is one published result; the experiments were not run side by side.
CYP2D6: Cytochrome P450 2D6 (CYP2D6, Homo sapiens, UniProt P10635)

| Structure (SMILES) | tested on | assay | system | setting | endpoint | value |
| --- | --- | --- | --- | --- | --- | --- |
| Cc1nc(-c2cnc(NC(C)C)n(C)c2=O)ccc1Oc1ccnc(-c2cnn(C)c2)c1 | – | – | male beagle dog, plasma | oral, 3 mg/kg | AUC(0-t) | 7030 ng·h/mL |
| CCOC(=O)C1CCN(C(=O)c2ccc(N(CC)Cc3cnc4nc(N)nc(N)c4n3)cc2)CC1 | CYP2D6 | enzyme activity, inhibitor, luciferase | – | 10 µM | inhibition | -4.18% |
| COc1cc2c3c(n(CCCN4CCOCC4)c(=O)c2cc1OC)-c1cc2c(cc1C3=O)OCO2 | – | – | male beagle dog, plasma | intravenous, 10 mg/m², infusion | AUC(0-inf) | 383 ng·h/mL |
| CC(C)(O)c1coc(S(=O)(=O)NC(=O)Nc2c3c(cc4c2CCC4)CCC3)c1 | J774.A1 | cell growth or viability, MTT | – | 10 µM, 4 h | viability | 94.9% |
| CCn1c(=O)c(-c2cc(NC(=O)Nc3ccccc3)c(F)cc2Br)cc2cnc(NC)cc21 | – | – | beagle dog, plasma | oral, 5 mg/kg, single dose | AUC(0-inf) | 4030 ng·h/mL |
| Cc1ccc(C(CS(=O)(=O)c2ccccc2)=NNC2=NC(=O)C(=NNc3ccc([N+](=O)[O-])cc3)S2)cc1 | WM 266-4 | cell growth or viability, MTT | – | 1.6 µg, 48 h | viability | 50.5% |
| COC(=O)C1CCN(C(=O)c2cccc(NCc3cnc4nc(N)nc(N)c4n3)c2)CC1 | CYP2D6 | enzyme activity, inhibitor, luciferase | – | 10 µM | inhibition | -11.1% |
| Cc1ccc(C(CS(=O)(=O)c2ccccc2)=NN=C2N=C(c3ccc(Br)cc3)CS2)cc1 | WM 266-4 | cell growth or viability, MTT | – | 1.6 µg, 48 h | viability | 55.1% |
| CC[C@@H]1CN(C(=O)NCC(F)(F)F)C[C@@H]1c1cnc2cnc3[nH]ccc3n12 | – | – | beagle dog, plasma | oral, 1 mg/kg, single dose | AUC(0-t) | 558 ng·h/mL |
| CC(C)(C)c1nc(-c2cccc(NS(=O)(=O)c3c(F)cccc3F)c2F)c(-c2ccnc(N)n2)s1 | WM 266-4 | cell growth or viability, MTT | – | 1.6 µg, 48 h | viability | 64.6% |
| COCCc1ccc(OCC(O)CNC(C)C)cc1 (stereo not shown) | CYP2D6 | – | human, plasma | oral, 100 mg, single dose, healthy volunteers | Cmax | 123 ng/mL |
| CNC(=O)c1cc(Oc2ccc(NC(=O)Nc3ccc(Cl)c(C(F)(F)F)c3)cc2)ccn1 | WM 266-4 | cell growth or viability, MTT | – | 1.6 µg, 48 h | viability | 58.5% |
| C#C[C@]1(CO)O[C@@H](n2cnc3c(N)nc(F)nc32)C[C@@H]1O | Ca-Ski | cell growth or viability, MTT | – | 24 h | CC50 | > 50 µg/mL |
